The target in assay [1] is AMP-activated protein kinase, AMPK (Homo sapiens) (UniProt P54646+O43741+P54619+Q9UGJ0+Q9Y478+Q13131+Q9UGI9). The assay is described as follows: Inhibition of AMPK (unknown origin) at 1 uM relative to control. It counts as protein-complex assay. Put shortly: (§1)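 Single-point screen of each compound against a panel of 59 protein kinases, at 1 or 10 μM. The panel data are also summarised as a rescaled geometric mean selectivity score.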

Assay [2] deals with Aurora kinase B (Homo sapiens) (UniProt Q96GD4). The assay is described as follows: Inhibition of Aurora B (unknown origin) at 1 uM relative to control. Put shortly:
as §1

Assay [3] has as its target Tyrosine-protein kinase BTK (Homo sapiens) (UniProt Q06187). The assay is described as follows: Inhibition of BTK (unknown origin) at 1 uM relative to control. Put shortly: as §1
For assay [4], the target named is Calcium/calmodulin-dependent protein kinase kinase 2 (Homo sapiens) (UniProt Q96RR4). The assay is described as follows: Inhibition of CAMKKb (unknown origin) at 1 uM relative to control. Put shortly: as §1
Chain of Calcium/calmodulin-dependent protein kinase kinase 2 (Homo sapiens) (Q96RR4 2-588 limits assumed): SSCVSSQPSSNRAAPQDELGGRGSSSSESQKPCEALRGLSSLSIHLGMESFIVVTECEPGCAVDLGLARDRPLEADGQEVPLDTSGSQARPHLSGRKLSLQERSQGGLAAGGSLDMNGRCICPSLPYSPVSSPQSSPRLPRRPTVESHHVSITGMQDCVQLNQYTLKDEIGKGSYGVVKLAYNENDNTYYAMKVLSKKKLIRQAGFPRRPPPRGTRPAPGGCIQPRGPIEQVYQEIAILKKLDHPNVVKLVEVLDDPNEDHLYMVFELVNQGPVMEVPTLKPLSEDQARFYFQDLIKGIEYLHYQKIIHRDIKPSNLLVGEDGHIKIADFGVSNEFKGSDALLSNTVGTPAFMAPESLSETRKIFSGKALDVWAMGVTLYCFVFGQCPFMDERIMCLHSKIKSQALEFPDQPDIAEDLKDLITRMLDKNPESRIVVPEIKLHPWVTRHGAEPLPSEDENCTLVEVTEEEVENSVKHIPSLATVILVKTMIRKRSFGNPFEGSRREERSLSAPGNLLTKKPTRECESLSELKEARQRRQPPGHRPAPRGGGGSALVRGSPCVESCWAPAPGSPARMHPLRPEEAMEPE
The target in assay [5] is Serine/threonine-protein kinase Chk2 (Homo sapiens) (UniProt O96017). The assay is described as follows: Inhibition of CHK2 (unknown origin) at 1 uM relative to control. Put shortly:
as §1

Assay [6] deals with T1, Ephrin type-B receptor 3 (Homo sapiens) (UniProt P54753).
T1 sequence (whole entry): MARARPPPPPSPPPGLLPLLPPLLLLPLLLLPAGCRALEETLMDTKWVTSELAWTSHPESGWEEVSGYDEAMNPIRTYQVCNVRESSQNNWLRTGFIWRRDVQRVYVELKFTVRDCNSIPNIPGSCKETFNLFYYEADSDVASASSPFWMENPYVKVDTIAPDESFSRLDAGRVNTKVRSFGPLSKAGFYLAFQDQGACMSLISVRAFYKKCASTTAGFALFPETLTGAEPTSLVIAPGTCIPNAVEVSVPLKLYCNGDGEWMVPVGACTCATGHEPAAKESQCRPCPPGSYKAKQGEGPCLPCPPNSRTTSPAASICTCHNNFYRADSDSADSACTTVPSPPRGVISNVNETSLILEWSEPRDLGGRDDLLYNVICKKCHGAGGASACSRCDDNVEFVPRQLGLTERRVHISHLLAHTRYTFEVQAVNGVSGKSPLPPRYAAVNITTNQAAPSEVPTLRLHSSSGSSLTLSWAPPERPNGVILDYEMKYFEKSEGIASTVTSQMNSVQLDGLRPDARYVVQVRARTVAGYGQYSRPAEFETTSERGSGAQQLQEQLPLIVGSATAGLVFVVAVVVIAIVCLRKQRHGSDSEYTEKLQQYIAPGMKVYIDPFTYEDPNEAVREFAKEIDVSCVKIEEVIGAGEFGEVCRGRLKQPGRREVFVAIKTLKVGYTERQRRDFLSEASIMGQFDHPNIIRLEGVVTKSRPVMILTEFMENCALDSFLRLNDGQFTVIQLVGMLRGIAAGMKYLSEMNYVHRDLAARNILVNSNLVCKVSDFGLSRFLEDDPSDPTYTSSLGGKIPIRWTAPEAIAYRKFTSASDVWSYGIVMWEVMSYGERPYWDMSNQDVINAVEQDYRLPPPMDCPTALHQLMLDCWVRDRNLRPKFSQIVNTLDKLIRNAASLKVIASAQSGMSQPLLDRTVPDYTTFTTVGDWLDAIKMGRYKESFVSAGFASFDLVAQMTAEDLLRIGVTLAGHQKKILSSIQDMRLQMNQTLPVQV
The assay is described as follows: Inhibition of EPHB3 (unknown origin) at 1 uM relative to control. In short, it runs like this:
as §1

The target in assay [7] is Mitogen-activated protein kinase 3 (Homo sapiens) (UniProt P27361). The assay is described as follows: Inhibition of ERK1 (unknown origin) at 1 uM relative to control. Put shortly:
as §1

Assay [8] concerns the target Mitogen-activated protein kinase 1 (Homo sapiens) (UniProt P28482). The assay is described as follows: Inhibition of ERK2 (unknown origin) at 1 uM relative to control. Put shortly: as §1
Assay [9] concerns the target Fibroblast growth factor receptor 1 (Homo sapiens) (UniProt P11362). The assay is described as follows: Inhibition of FGFR1 (unknown origin) at 1 uM relative to control. Put shortly: as §1
For assay [10], the target named is Insulin receptor-related protein (Homo sapiens) (UniProt P14616). The assay is described as follows: Inhibition of IRR (unknown origin) at 1 uM relative to control. Put shortly: as §1
The target in assay [11] is Dual specificity mitogen-activated protein kinase kinase 1 (Homo sapiens) (UniProt Q02750). The assay is described as follows: Inhibition of MKK1 (unknown origin) at 1 uM relative to control. Put shortly: (§2)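 Single-concentration screen of each compound against a 59-protein-kinase panel, run at 10 µM or 1 µM. Activity relative to control is shown as a heat map across the panel.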
Chain of Dual specificity mitogen-activated protein kinase kinase 1 (Homo sapiens) (Q02750 whole entry): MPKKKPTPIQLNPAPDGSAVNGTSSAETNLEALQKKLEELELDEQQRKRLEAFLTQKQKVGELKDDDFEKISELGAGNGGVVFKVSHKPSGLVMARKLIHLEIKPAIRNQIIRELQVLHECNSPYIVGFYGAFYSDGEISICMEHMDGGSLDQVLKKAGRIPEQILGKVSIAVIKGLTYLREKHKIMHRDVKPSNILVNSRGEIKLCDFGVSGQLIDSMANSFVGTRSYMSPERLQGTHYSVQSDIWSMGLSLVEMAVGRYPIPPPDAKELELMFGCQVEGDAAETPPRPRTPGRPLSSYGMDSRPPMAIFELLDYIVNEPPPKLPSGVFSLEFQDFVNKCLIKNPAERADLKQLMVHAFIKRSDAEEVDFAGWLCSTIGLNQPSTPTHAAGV

Assay [12] has as its target Serine/threonine-protein kinase PLK1 (Homo sapiens) (UniProt P53350). The assay is described as follows: Inhibition of PLK1 (unknown origin) at 1 uM relative to control. Put shortly: as §2
Assay [13] deals with T2, MAP kinase-activated protein kinase 5 (Homo sapiens) (UniProt Q8IW41).
T2 sequence (whole entry): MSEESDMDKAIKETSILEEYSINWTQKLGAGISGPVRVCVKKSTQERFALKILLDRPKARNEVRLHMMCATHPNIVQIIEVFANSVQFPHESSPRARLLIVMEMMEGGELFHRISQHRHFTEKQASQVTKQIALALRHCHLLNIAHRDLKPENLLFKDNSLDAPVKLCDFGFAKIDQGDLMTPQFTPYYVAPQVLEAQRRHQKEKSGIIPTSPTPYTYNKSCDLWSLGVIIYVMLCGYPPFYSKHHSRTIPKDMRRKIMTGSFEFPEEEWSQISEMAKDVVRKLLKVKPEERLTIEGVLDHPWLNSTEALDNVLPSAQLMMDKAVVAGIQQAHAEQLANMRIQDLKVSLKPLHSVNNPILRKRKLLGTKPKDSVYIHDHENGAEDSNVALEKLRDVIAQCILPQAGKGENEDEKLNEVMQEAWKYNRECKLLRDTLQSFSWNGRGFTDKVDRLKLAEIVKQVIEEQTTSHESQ
The assay is described as follows: Inhibition of PRAK (unknown origin) at 1 uM relative to control. In short, it runs like this:
as §2

The target of assay [14] is Rho-associated protein kinase 2 (Homo sapiens) (UniProt O75116). The assay is described as follows: Inhibition of ROCK2 (unknown origin) at 1 uM relative to control. In short, it runs like this:
as §2

Assay [15] addresses Ribosomal protein S6 kinase beta-1 (Homo sapiens) (UniProt P23443). The assay is described as follows: Inhibition of S6K1 (unknown origin) at 1 uM relative to control. In short, it runs like this:
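Single-concentration screen across a panel of 59 protein kinases, with each compound tested at one fixed concentration. The read-out is residual kinase activity relative to control. Panel results are also condensed into a rescaled geometric mean (RGM) selectivity score.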

The target in assay [16] is 3-phosphoinositide-dependent protein kinase 1 (Homo sapiens) (UniProt O15530). The assay is described as follows: Inhibition of PDK1 (unknown origin) at 1 uM relative to control.
Chain of 3-phosphoinositide-dependent protein kinase 1 (Homo sapiens) (O15530 whole entry, looked up): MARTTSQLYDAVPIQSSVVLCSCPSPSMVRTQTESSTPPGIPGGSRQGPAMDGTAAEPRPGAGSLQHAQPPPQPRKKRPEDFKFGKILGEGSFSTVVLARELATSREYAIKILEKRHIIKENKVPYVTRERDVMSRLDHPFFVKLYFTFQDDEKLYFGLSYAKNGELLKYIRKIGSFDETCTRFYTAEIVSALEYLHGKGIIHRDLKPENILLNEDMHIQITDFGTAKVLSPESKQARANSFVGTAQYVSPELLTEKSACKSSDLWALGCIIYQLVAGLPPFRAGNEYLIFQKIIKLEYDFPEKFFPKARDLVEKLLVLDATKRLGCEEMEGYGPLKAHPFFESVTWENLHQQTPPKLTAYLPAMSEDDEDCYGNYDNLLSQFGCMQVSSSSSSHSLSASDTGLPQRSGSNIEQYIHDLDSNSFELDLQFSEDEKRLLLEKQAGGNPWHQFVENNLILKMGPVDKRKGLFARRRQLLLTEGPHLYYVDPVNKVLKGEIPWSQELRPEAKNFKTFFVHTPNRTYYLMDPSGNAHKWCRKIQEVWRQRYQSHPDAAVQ

Chain of Rho-associated protein kinase 2 (Homo sapiens) (O75116 whole entry, looked up): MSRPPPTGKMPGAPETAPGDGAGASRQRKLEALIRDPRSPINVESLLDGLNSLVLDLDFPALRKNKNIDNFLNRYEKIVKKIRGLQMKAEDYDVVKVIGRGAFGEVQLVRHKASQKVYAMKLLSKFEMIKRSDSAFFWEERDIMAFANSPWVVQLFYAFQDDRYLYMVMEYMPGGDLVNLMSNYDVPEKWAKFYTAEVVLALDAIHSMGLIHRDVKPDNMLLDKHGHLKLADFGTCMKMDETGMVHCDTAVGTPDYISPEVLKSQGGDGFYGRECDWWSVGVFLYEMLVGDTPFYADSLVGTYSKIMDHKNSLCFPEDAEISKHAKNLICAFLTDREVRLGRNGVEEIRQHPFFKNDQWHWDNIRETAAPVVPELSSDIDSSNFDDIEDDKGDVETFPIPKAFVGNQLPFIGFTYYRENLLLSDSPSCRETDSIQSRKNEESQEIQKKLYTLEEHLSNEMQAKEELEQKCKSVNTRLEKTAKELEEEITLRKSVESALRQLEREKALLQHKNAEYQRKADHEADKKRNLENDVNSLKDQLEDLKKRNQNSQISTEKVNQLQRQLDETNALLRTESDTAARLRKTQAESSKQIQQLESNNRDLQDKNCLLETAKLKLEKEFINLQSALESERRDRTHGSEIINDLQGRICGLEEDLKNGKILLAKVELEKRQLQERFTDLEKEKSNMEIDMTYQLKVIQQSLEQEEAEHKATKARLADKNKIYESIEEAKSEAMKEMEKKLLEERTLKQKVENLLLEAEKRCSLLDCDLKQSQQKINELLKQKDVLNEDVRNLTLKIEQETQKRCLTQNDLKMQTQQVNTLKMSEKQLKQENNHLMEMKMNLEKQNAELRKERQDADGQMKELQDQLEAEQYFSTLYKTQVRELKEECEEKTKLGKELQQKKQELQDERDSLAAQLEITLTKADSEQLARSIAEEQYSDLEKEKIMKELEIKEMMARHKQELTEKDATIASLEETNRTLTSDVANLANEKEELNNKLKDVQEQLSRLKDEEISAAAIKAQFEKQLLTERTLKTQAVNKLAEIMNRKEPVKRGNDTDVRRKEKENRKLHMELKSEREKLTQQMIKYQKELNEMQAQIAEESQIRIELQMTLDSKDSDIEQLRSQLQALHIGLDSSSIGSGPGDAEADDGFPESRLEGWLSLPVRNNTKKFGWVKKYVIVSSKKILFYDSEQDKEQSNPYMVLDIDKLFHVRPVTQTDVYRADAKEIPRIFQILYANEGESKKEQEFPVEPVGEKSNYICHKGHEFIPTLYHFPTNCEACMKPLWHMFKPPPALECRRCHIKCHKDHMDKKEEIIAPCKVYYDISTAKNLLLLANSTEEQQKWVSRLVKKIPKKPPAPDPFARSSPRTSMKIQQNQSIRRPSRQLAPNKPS
Chain of Ribosomal protein S6 kinase beta-1 (Homo sapiens) (P23443 whole entry, looked up): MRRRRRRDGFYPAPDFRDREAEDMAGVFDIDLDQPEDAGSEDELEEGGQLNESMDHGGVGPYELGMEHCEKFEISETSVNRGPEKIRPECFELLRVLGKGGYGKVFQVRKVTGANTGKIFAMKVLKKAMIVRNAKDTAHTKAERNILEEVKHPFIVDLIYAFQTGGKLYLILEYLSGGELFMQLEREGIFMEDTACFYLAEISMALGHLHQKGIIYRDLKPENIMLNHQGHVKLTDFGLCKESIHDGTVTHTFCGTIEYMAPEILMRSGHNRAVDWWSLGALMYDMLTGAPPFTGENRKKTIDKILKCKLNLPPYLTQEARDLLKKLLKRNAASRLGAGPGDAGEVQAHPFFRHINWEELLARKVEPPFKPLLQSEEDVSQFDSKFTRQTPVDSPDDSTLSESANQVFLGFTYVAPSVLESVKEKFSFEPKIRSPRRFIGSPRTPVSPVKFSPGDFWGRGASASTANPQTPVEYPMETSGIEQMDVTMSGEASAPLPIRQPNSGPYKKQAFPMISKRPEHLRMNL
Chain of Serine/threonine-protein kinase PLK1 (Homo sapiens) (P53350 whole entry): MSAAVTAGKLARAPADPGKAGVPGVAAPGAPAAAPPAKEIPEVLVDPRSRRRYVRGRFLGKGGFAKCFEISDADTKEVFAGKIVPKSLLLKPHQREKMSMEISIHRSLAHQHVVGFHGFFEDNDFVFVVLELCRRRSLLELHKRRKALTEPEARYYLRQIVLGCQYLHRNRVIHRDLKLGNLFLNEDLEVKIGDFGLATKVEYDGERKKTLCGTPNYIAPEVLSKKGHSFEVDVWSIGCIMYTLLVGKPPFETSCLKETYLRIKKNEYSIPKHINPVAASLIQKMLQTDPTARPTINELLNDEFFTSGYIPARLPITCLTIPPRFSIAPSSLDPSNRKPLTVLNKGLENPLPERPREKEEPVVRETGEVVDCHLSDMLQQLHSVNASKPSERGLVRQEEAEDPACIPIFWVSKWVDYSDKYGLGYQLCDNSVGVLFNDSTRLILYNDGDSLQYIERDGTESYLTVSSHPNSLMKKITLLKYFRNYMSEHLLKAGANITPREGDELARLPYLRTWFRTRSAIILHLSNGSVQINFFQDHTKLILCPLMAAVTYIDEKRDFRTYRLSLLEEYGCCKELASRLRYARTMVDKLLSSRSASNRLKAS
Chain of Fibroblast growth factor receptor 1 (Homo sapiens) (P11362 22-822 limits assumed): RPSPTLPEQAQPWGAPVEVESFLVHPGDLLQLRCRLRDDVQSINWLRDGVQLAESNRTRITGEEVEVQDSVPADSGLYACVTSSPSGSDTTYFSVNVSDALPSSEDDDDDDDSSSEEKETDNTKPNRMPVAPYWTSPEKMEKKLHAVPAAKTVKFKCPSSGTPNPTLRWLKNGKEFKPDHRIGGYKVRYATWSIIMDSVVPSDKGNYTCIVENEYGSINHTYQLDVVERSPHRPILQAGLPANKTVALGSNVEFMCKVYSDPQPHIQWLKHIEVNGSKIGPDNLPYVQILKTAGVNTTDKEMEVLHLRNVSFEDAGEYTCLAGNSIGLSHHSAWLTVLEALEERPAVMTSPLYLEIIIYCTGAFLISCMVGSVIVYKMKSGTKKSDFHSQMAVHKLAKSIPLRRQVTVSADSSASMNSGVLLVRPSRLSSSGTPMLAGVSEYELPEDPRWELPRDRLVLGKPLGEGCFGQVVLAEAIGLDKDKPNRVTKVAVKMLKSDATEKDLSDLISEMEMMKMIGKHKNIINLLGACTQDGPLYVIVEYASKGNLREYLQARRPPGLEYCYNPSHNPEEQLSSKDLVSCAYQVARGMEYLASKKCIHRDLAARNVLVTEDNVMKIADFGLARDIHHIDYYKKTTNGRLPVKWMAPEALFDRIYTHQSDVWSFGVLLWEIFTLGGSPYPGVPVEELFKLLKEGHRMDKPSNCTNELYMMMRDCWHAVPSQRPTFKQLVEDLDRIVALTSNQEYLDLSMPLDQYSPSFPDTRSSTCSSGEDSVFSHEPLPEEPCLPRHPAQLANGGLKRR

Take `c1cc(-c2n[nH]c3ccnc(OC4CCOCC4)c23)cc(N2CCOCC2)n1`: the inhibition in assay [1] amounted to 0%; in assay [2], 0%; in assay [3], 51%; in assay [4] it was 0%; in [5], 0%; in assay [6], 0%. The inhibition in assay [7] was 37%; in [8] it was 51%; in assay [9], 4%; in [10] it was 3%; in assay [11], 7%; in assay [12], 0%. The inhibition was 4% in assay [13], 0% in [14], 0% in assay [15] and 0% in assay [16].
With `CC(C)n1cc(-c2n[nH]c3ccnc(OC4CCOCC4)c23)cn1`, the inhibition was 19% in [1]; 38% in [2]; 39% in assay [3]; 1% in [4]; 29% in [5]; 0% in [6]. The inhibition in [7] came out at 28%; in assay [8], 49%; in [9], 56%; in assay [10], 45%; in [11], 57%; in [12] it was 0%. Also, the inhibition in assay [13] was determined as 19%; in assay [14] it was 28%; in assay [15], 16%; in [16], 5%.

The term inhibition denotes the change of the read-out against control, counted positive when it falls.

(Values after ChEMBL document CHEMBL4330096, “Discovery of potent and selective 5-azaindazole inhibitors of leucine-rich repeat kinase 2 (LRRK2) - Part 1” (Bioorg Med Chem Lett, 2019).)
